Data reported in ChEMBL document CHEMBL4043132, “3-O-Substituted-3',4',5'-trimethoxyflavonols: Synthesis and cell-based evaluation as anti-prostate cancer agents” (Bioorg Med Chem, 2017).

Key:
Assay type in all cases: functional, cell-based
[1] = test system: PC-3; assay: Antiproliferative activity against human PC3 cells after 3 days by WST-1 assay; conditions: PC-3, 72 h
Summary of the method: (§1)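 Cells from ATCC; PC-3 and LNCaP grown in RPMI-1640 and DU145 in EMEM, each with 10% FBS and 1% penicillin/streptomycin, 37 °C, 5% CO2. Seeded 3,200 cells/well and exposed for 3 days to at least five doses, with DMSO as vehicle control. WST-1 reagent added for 3 h at 37 °C, absorbance read at 430 nm. IC50 taken from a linear inhibition plot; mean ± SD of three independent experiments.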

[2] = test system: DU-145; assay: Antiproliferative activity against human DU145 cells after 3 days by WST-1 assay; conditions: DU-145, 72 h; summary of the method: as §1
[3] = test system: LNCaP; assay: Antiproliferative activity against human LNCAP cells after 3 days by WST-1 assay; conditions: 72 h; summary of the method: as §1

| Compound | IC50 [1] | IC50 [2] | IC50 [3] |
| --- | --- | --- | --- |
| CCCCN(CCCC)CCCOc1c(-c2cc(OC)c(OC)c(OC)c2)oc2ccccc2c1=O | 7.1 µM | 15.7 µM | 9 µM |
| O=c1c(O)c(-c2ccc(O)c(O)c2)oc2cc(O)cc(O)c12 [QUERCETIN] | > 100 µM | > 100 µM |  |
| CCCCCN(CCCCC)CCCCCOc1c(-c2cc(OC)c(OC)c(OC)c2)oc2ccccc2c1=O | 9.6 µM | 11.7 µM | 7.9 µM |
| CCCN(CCC)CCCOc1c(-c2cc(OC)c(OC)c(OC)c2)oc2ccccc2c1=O | 16.8 µM | > 50 µM | 17.9 µM |
| CCCN(CCC)CCCCOc1c(-c2cc(OC)c(OC)c(OC)c2)oc2ccccc2c1=O | 11.6 µM | 35.8 µM | 16.8 µM |
| CCN(CC)CCCOc1c(-c2cc(OC)c(OC)c(OC)c2)oc2ccccc2c1=O | 13.6 µM | > 50 µM | 37.6 µM |

Results, then the compound that gave them:

| IC50 [1] | IC50 [2] | IC50 [3] | Compound |
| --- | --- | --- | --- |
| 21.2 µM | > 50 µM | 8.8 µM | COc1cc(-c2oc3ccccc3c(=O)c2OC(C)C)cc(OC)c1OC |
| 12.8 µM | > 50 µM | 8.9 µM | CCCCOc1c(-c2cc(OC)c(OC)c(OC)c2)oc2ccccc2c1=O |
| 38.6 µM | > 50 µM | 9.3 µM | CCC(C)Oc1c(-c2cc(OC)c(OC)c(OC)c2)oc2ccccc2c1=O (configuration not stated) |
| 29.2 µM | > 50 µM | 19.6 µM | CCCCCCOc1c(-c2cc(OC)c(OC)c(OC)c2)oc2ccccc2c1=O |
| 19.1 µM | > 50 µM | 24.7 µM | COc1cc(-c2oc3ccccc3c(=O)c2OC)cc(OC)c1OC |
